Data set [1] has as its system OVSAHO cells. Description: Immunoblot analysis with densitometry. Format: cell-based, human. Conditions: for ERK activation (phosphorylated ERK): 100 nM; for p21 protein expression: western blot; for Cleaved PARP expression level: western blot densitometry. On the technique in general: In western blotting, separated proteins are transferred to a membrane and probed.
In data set [2] the test system is MOE^HIGH murine oviductal epithelial cells. Description: Cell viability assay. Format: cell-based. Conditions: Mus musculus, 72 h, read-out: IC50 against MOE^HIGH.
In another data set the test system is hERG channels. Conditions: cited from earlier work.
Another data set concerns OVCA432 cells. Description: Immunoblot analysis. Format: cell-based, human.
The test system of data set [3] is MOE^LOW murine oviductal epithelial cells. Description: Cell viability assay. Format: cell-based. Conditions: Mus musculus, 72 h, read-out: IC50 against MOE^LOW.
Data set [4] relates to OVCAR3 cells. The experiment in a line: Cell cycle assay. Format: cell-based, human. Conditions: OVCAR3, 72 h.
For data set [5], the system named is OVCAR3 cells. Description: Immunoblot analysis with densitometry. Conditions: for ERK activation (phosphorylated ERK) / p53 expression: OVCAR3, 100 nM; for p53 expression: 72 h; for Bcl-xL expression / Cleaved PARP level / Cleaved caspase 3 level / Mcl-1 expression / p21 protein expression: OVCAR3, western blot densitometry. Format: cell-based, human. The method, boiled down: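 OVCAR3 cells exposed to test compound (100 nM, 72 h). Lysed in RIPA buffer on ice for 15 min, then spun at 14,000 g, 4 °C, 15 min. Protein quantified by BCA; 25 μg per lane run on SDS-PAGE and transferred to PVDF. Blocked in 5% milk/TBST for 1 h at RT, primary antibody overnight at 4 °C, secondary 30 min. Chemiluminescent detection, ImageJ densitometry, n = 3.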

For data set [6], the system named is MDA-MB-231 breast cancer cells. Conditions: cited from earlier work.
Data set [7] concerns OVCAR3 human ovarian cancer cells. The experiment in a line: Cell viability assay. Format: cell-based. Conditions: OVCAR-3, 72 h, read-out: IC50 against OVCAR3.
Data set [8] relates to normal human peripheral blood mononuclear cells. Conditions: cited from earlier work.
Data set [9] deals with OVSAHO cells. The experiment in a line: Clonogenic assay. Conditions: 21 days, treated every three days. Format: cell-based, human. The method, boiled down:
(§1)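 Cells in RPMI 1640 with 10% FBS were plated at 200 cells per 60 mm dish and grown 21 days. Test compound or solvent control was given every three days. Colonies were fixed with 4% (w/v) paraformaldehyde, stained with 0.04% (w/v) crystal violet for 30 min at room temperature, imaged and counted by image analysis. Three biological replicates.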

For data set [10], the system named is OVCAR3 ovarian cancer cells. Conditions: cited from earlier work.
Data set [11] has as its system OVCAR3 cells. The experiment in a line: Soft agar colony formation assay. Conditions: OVCAR3, 21 days, vs DMSO control. Format: cell-based, human. The gist of the method: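 OVCAR3 cells, cultured in RPMI 1640 with 10% FBS, were suspended at 1.5 × 10^4 cells in 0.35% w/v top agar over a 0.5% w/v base agar layer. They were grown 21 days with the medium changed every three days. Colonies were imaged by microscopy and counted by image analysis. Three biological replicates.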

Data set [12] concerns OVSAHO cells. Description: Soft agar colony formation assay. Format: cell-based, human. Conditions: 21 days, vs DMSO control. The gist of the method:
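OVSAHO cells (1.5 × 104) suspended in 0.35% w/v agar over a 0.5% w/v base agar layer, with test compound or solvent control. Grown 21 days with medium changed every three days. Colonies imaged by microscopy and counted by image analysis; three biological replicates.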

The next data set deals with HT-29 colon cancer cells. Conditions: cited from earlier work.
The subject of a further data set is KB nasopharyngeal cells. Conditions: cited from earlier work.
Data set [13] deals with OVCAR3 cells. Description: Clonogenic assay. Conditions: OVCAR3, 21 days, treated every three days. Format: cell-based, human. The method, boiled down: as §1
In data set [14] the test system is normal human colon CCD-112CoN cells. Conditions: cited from earlier work.
For a further data set, the system named is OVCAR8 cells. Description: Cell viability assay. Format: cell-based. Conditions: Homo sapiens, OVCAR-8, 72 h, read-out: IC50 against OVCAR8.
Data set [15] has as its system Na^+/K^+-ATPase (adenosine 5′-triphosphatase from porcine cerebral cortex). Description: Na^+/K^+-ATPase activity assay. Format: biochemical. Conditions: various concentrations, 15 min at 37 °C. The method, boiled down:
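The Na+/K+-ATPase from porcine cerebral cortex, in assay buffer, was mixed with DMSO or test compound in DMSO, and ATP was added to start the reaction. After 15 min at 37 °C, ADP-Glo reagent stopped the reaction and depleted ATP over 40 min at room temperature. Detection reagent then converted ADP to ATP over 60 min, and ATP was read by luciferin/luciferase luminescence.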

For orientation: IC50 means the concentration that inhibits the measured activity by half.

A value given as a limit tells only on which side of the number the result lay.

Turning to `C[C@H]1O[C@@H](O[C@H]2[C@@H](O)C[C@H](O[C@H]3[C@@H](O)C[C@H](O[C@H]4CC[C@@]5(C)[C@H](CC[C@@H]6[C@@H]5CC[C@]5(C)[C@@H](C7=CC(=O)OC7)CC[C@]65O)C4)O[C@@H]3C)O[C@@H]2C)C[C@H](O)[C@@H]1O` [digitoxin, reference compound], in the data set on OVSAHO cells [1], the “ERK activation (phosphorylated ERK)” value was “induced activation of ERK”, the p21 protein expression result is given as “significant increase in p21 expression” and the “Cleaved PARP expression level” value was “higher than the levels in control cells”. The IC50 in [2] is above 50 µM. Besides, the “Interaction with hERG channels and hERG trafficking” value with hERG channels is “reported to interact with hERG channels and hERG trafficking”. Moreover, the p53 expression entry in the data set with OVCA432 cells is “decreased expression of p53”. In addition, the 50% inhibitory concentration (IC50) in [3] was above 50 µM. Also, in the data set with OVCAR3 cells [4], the Cell cycle distribution result is listed as “accumulation of cells in the G2/M phase”. In the data set on OVCAR3 cells [5], the “ERK activation (phosphorylated ERK)” value is “induced activation of ERK”, the p53 expression entry was “disappearance of p53”, the Bcl-xL expression entry is recorded as “decrease in Bcl-xL after treatment was not statistically significant” and the “Cleaved PARP level” value is reported as “significantly higher levels of cleaved PARP”. In addition, in the data set on OVCAR3 cells [5], the “Cleaved caspase 3 level” value is on record as “significant increase in cleaved caspase 3”, the Mcl-1 expression entry is “expressed less Mcl-1 than control cells” and the p21 protein expression result was “expressed more p21 protein than the control”.

As for `CO[C@H]1[C@H](O[C@H]2CC[C@]3(C=O)[C@H]4CC[C@]5(C)[C@@H](C6=CC(=O)OC6)CC[C@]5(O)[C@@H]4CC[C@]3(O)C2)O[C@H](C)[C@H](O)[C@@H]1OC` [(+)-strebloside, (+)-Strebloside], the “ERK activation (phosphorylated ERK)” value with OVSAHO cells [1] and in the data set on OVCAR3 cells [5] was “induced activation of ERK” each time. Also, the figures for the p21 protein expression result with OVSAHO cells [1] and in the data set on OVCAR3 cells [5] were “significant increase in p21 expression” and “expressed more p21 protein than the control”, respectively. In the data set with OVSAHO cells [1], the “Cleaved PARP expression level” value was “higher than the levels in control cells”. Further, the IC50 in data set [2] was above 50 µM; in data set [7], 0.134 µM; in data set [3], above 50 µM; with OVCAR8 cells, 0.0911 µM. Further, the “In vivo potency in hollow fiber assay” value in data set [6] and in data set [10] was “significant potency in vivo” in each case. For the same compound, the p53 expression result is given as “decreased expression of p53” in the data set with OVCA432 cells and “disappearance of p53” with OVCAR3 cells [5]. Further, the “Toxicity compared with digoxin” value in [8] and in data set [14] was “not as toxic as digoxin” each time. The 2D colony formation result in the data set on OVSAHO cells [9] and in the data set on OVCAR3 cells [13] was “neither OVCAR3 nor OVSAHO cells formed colonies” in each case. The “Soft agar colony formation (anchorage-independent growth)” value with OVCAR3 cells [11] is given as “formed significantly less soft agar colonies than a DMSO control”; in the data set with OVSAHO cells [12], “no difference was detected”. Also, the Cytotoxicity result in the data set with HT-29 colon cancer cells and in the data set with KB nasopharyngeal cells was “potent cytotoxicity” in each case. Also, the Cell cycle distribution result in the data set with OVCAR3 cells [4] is reported as “induced an accumulation of cells in the G2/M phase”. Besides, the Bcl-xL expression result with OVCAR3 cells [5] is reported as “decrease in Bcl-xL after treatment was not statistically significant”. For the same compound, the “Cleaved PARP level” value with OVCAR3 cells [5] was “significantly higher levels of cleaved PARP”. For the same compound, the “Cleaved caspase 3 level” value in the data set with OVCAR3 cells [5] was “significant increase in cleaved caspase 3”. The Mcl-1 expression result with OVCAR3 cells [5] is on record as “expressed less Mcl-1 than control cells”. In data set [15], the “Inhibition of Na^+/K^+-ATPase activity” value is on record as “inhibited Na^+/K^+-ATPase activity in a concentration-dependent manner”.

(Values after paper PMC5768141 (Journal of natural products, 2017).)
